Source: ChEMBL document CHEMBL1129491, “Synthesis of non-nucleoside analogs of toyocamycin, sangivamycin, and ++thiosangivamycin: influence of various 7-substituents on antiviral activity” (J Med Chem, 1996)

Tests used:
HFF = test: Cytotoxicity against HFF cells, estimated by visual scoring of cells not affected by virus infection in the plaque reduction assay; assay type: functional, cell-based; conditions: Homo sapiens
How it was run: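 Uninfected areas of HFF monolayers in the HCMV plaque-reduction assay examined at 35-fold magnification. Drug-induced cytopathology scored 0–4 on the day plaques were stained and counted.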

KB [1] = test: Cytotoxic activity tested against exponentially growing KB cells, determined by staining method; assay type: functional, cell-based; conditions: Homo sapiens
How it was run: (§1)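 KB cells (human oral epidermoid carcinoma) kept in MEM(H) with 10% calf serum and tested while exponentially growing. Toxicity measured by a previously described staining method. IC50 from linear regression of percent inhibition against log drug concentration; two or more experiments averaged.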

Human betaherpesvirus 5 [2] = test: Antiviral activity against Human Cytomegalovirus (HCMV) replication in a plaque reduction assay; assay type: functional, organism-based
How it was run: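 Towne strain HCMV (plaque-purified P0) on HFF monolayers in MEM(E) with 10% FBS. Inoculum ca. 100 PFU per 0.2 mL; compounds dissolved in the overlay medium; plaques counted after staining. IC50 from linear regression of percent inhibition against log concentration. Ganciclovir as positive control; two or more experiments averaged.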

Human alphaherpesvirus 1 = test: Antiviral activity against HSV-1 replication was evaluated by ELISA; assay type: functional, organism-based
How it was run: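 HSV-1 strain S-148 ELISA following Prichard and Shipman. Drug concentrations applied to infected cultures; percent inhibition regressed linearly against log concentration and IC50 read from the regression line. Acyclovir as positive control. Most assays averaged over two or more experiments, but HSV-1 ELISAs were run once.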

L1210 [3] = test: In vitro cytotoxicity against growth rate of L1210 cell at 100 micro M was evaluated.; assay type: functional, Mus musculus
How it was run: (§2)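 L1210 murine leukemia cells in Fischer's medium with 10% heat-inactivated horse serum (56 °C, 30 min), exposed to 100 μM compound. Cells counted at 0, 24, 48, 72 and 96 h. Growth rate taken as the slope of semilog cell number versus time, expressed as percent of untreated control.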

Human betaherpesvirus 5 [4] = test: Antiviral activity in Human Cytomegalovirus Viral infection was evaluated by ELISA method; assay type: functional, organism-based
How it was run: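 MRC-5 cells held overnight at 37 °C, then infected with Towne HCMV at moi 0.002 PFU/cell. After 1 h adsorption, up to 10 drug concentrations added in triplicate. Fixed with 95% EtOH after 6.5 days. Blocked, then mouse anti-HCMV monoclonal (1:400, 1 h) and peroxidase anti-mouse (1:1000, 2 h). Read at 450/570 nm, background subtracted; IC50 by log-linear regression.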

L1210 [5] = test: In vitro cytotoxicity against growth rate of L1210 cell at 100 uM was evaluated.; assay type: functional, Mus musculus; how it was run: as §2
KB [6] = test: Cytotoxic activity against exponentially growing KB cells was determined by a staining method; assay type: functional, cell-based; conditions: Homo sapiens; how it was run: as §1
L1210 [7] = test: Inhibitory concentration required to decrease the growth rate of L1210 cells to one-half of the control rate.; assay type: functional, cell-based; conditions: Mus musculus
How it was run: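 L1210 cells in Fischer's medium with 10% heat-inactivated horse serum, counted at 0, 24, 48, 72 and 96 h across selected compound concentrations. Growth rate is the semilog slope as percent of control. IC50 is the concentration that halves the growth rate; '>' values give the highest concentration tested.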

L1210 [8] = test: Percent control against growth rate of L1210 cell at 100 micro M was evaluated.; assay type: functional, Mus musculus; how it was run: as §2

SMILES | IC50 (HFF) [µM] | IC50 (KB [1]) [µM] | IC50 (Human betaherpesvirus 5 [2]) [µM] | IC50 (Human alphaherpesvirus 1) [µM] | Control (L1210 [3]) [%] | IC50 (Human betaherpesvirus 5 [4]) [µM] | Control (L1210 [5]) [%] | IC50 (KB [6]) [µM] | IC50 (L1210 [7]) [µM] | Control (L1210 [8]) [%]
COCCOCn1cc(C#N)c2c(N)ncnc21 | > 100 | > 100 | 90 | > 100 | 88 |  |  |  |  | 
CCOCn1cc(C(=N)S)c2c(N)ncnc21 | 66 | 68 | 2.7 | 40 | 111 | 7 |  |  |  | 
COCCOCn1cc(C(N)=S)c2c(N)ncnc21 | > 100 | 183 | 1 | 85 | 88 | 1.9 |  |  |  | 
N#Cc1cn(COCc2ccccc2)c2ncnc(N)c12 | > 100 | > 100 | > 100 | > 100 | 83 |  |  |  |  | 
Cc1ccc(Cn2cc(C#N)c3c(N)ncnc32)cc1 | > 100 | > 100 | > 100 | > 100 |  |  | 64 |  |  | 
Cc1cccc(Cn2cc(C#N)c3c(N)ncnc32)c1 | > 100 |  | > 100 | > 100 |  |  |  | > 100 |  | 
Cc1ccc(Cn2cc(C(N)=O)c3c(N)ncnc32)cc1 | > 100 | > 100 | > 100 | > 100 |  |  | 2 |  | 20 | 
CC(C)(C)c1ccc(Cn2cc(C(N)=O)c3c(N)ncnc32)cc1 | 100 | 0.9 | 28 | 50 |  |  |  |  |  | 
COc1ccc(Cn2cc(C(=N)S)c3c(N)ncnc32)cc1 | 66 | 28 | 0.5 | 4 |  | 0.5 |  |  |  | 
NC(=O)c1cn(COCc2ccccc2)c2ncnc(N)c12 | > 100 | > 100 | > 100 | > 100 | 0 |  |  |  | 70 | 
COc1ccc(Cn2cc(C#N)c3c(N)ncnc32)cc1 | > 100 | > 100 | > 100 | > 100 |  |  |  |  |  | 
Cc1ccccc1Cn1cc(C#N)c2c(N)ncnc21 | > 100 | > 100 | 3.4 | > 100 |  | 32 |  |  |  | 
CC(C)(C)c1ccc(Cn2cc(C#N)c3c(N)ncnc32)cc1 | > 32 | 3 | 32 | > 100 |  |  |  |  |  | 
NC(=O)c1cn(Cc2ccccc2)c2ncnc(N)c12 | > 32 | 75 | > 100 | 33 |  |  | 0 |  | 16 | 
NC(=S)c1cn([C@@H]2O[C@H](CO)[C@@H](O)[C@H]2O)c2ncnc(N)c12 | 0.2 |  | 0.2 |  |  |  |  |  |  | 
NC(=S)c1c[nH]c2ncnc(N)c12 | > 32 | 25 | 1.6 | 35 |  |  |  |  |  | 
Cc1cccc(Cn2cc(C(=N)S)c3c(N)ncnc32)c1 | 66 | 30 | 0.25 | 15 |  |  |  |  |  | 
COc1ccc(Cn2cc(C(N)=O)c3c(N)ncnc32)cc1 | > 32 | 47 | 13 | 35 |  |  |  |  |  | 
CC(C)(C)c1ccc(Cn2cc(C(=N)S)c3c(N)ncnc32)cc1 | > 100 | 7 | 1.5 | 15 |  |  |  |  |  | 
NC(=S)c1cn(Cc2ccccc2)c2ncnc(N)c12 | > 32 | 32 | 0.36 | 7.4 |  | 0.33 | 0 |  | 70 | 
Cc1ccc(Cn2cc(C(=N)S)c3c(N)ncnc32)cc1 | 100 | 65 | 0.1 | 3.5 |  | 0.15 | 92 |  | > 10 | 
C=CCn1cc(C(N)=O)c2c(N)ncnc21 |  | 100 | > 100 | > 100 |  |  | 66 |  |  | 

SMILES | IC50 (HFF) [µM] | IC50 (KB [1]) [µM] | IC50 (Human betaherpesvirus 5 [2]) [µM] | IC50 (Human alphaherpesvirus 1) [µM] | Control (L1210 [3]) [%] | IC50 (Human betaherpesvirus 5 [4]) [µM] | Control (L1210 [5]) [%] | IC50 (KB [6]) [µM] | IC50 (L1210 [7]) [µM] | Control (L1210 [8]) [%]
Cn1cc(C(N)=O)c2c(N)ncnc21 |  | > 100 | > 100 | > 100 |  |  | 89 |  |  | 
CCCn1cc(C(=N)S)c2c(N)ncnc21 | 25 | 17 | 1.2 | 12 |  |  | 79 |  |  | 
Cn1cc(C#N)c2c(N)ncnc21 |  | > 100 | > 100 | > 100 |  | > 100 | 87 |  |  | 
NC(=S)c1cn(COC(CO)CO)c2ncnc(N)c12 | > 100 | > 100 | 6.2 | > 100 |  |  |  |  |  | 
NC(=S)c1cn(COCCO)c2ncnc(N)c12 | > 100 | 115 | 8.8 | 21 |  |  |  |  |  | 
N#Cc1cn(Cc2ccccc2)c2ncnc(N)c12 | > 100 | > 100 | > 100 | 90 |  |  | 60 |  |  | 
CCOCn1cc(C(N)=O)c2c(N)ncnc21 | > 100 | > 100 | > 100 | > 100 |  |  |  |  |  | 91
COCCOCn1cc(C(N)=O)c2c(N)ncnc21 | > 100 | > 100 | > 100 | > 100 | 92 |  |  |  |  | 
Cc1cccc(Cn2cc(C(N)=O)c3c(N)ncnc32)c1 | > 100 | > 100 | > 100 | > 100 |  |  |  |  |  | 
NC(=S)c1cn(COCc2ccccc2)c2ncnc(N)c12 | > 100 | > 100 | 2.6 | 10 | 52 | 1.8 |  |  | 100 | 
Cc1ccccc1Cn1cc(C(N)=O)c2c(N)ncnc21 | > 100 | > 100 | 15 | > 100 |  |  |  |  |  | 
CCOCn1cc(C#N)c2c(N)ncnc21 | > 100 | > 100 | > 100 | > 100 | 76 |  |  |  |  | 
Cc1ccccc1Cn1cc(C(=N)S)c2c(N)ncnc21 | 66 | > 17 | 0.1 | 0.9 |  |  |  |  |  | 
CCCn1cc(C(N)=O)c2c(N)ncnc21 |  | 100 | > 100 | > 100 |  | > 100 | 0 |  | 73 | 
C=CCn1cc(C(N)=S)c2c(N)ncnc21 |  | 19 | 2.1 | 4.5 |  |  | 0 |  | 38 | 
CCCn1cc(C#N)c2c(N)ncnc21 | > 100 | > 100 | 36 | > 100 |  |  | 74 |  |  | 
Cn1cc(C(=N)S)c2c(N)ncnc21 |  | 15 | 1.2 | 2.8 |  |  | 0 |  | 38 | 
C=CCn1cc(C#N)c2c(N)ncnc21 |  | > 100 | > 100 | > 100 |  |  | 75 |  |  | 
NC(=O)c1cn([C@@H]2O[C@H](CO)[C@@H](O)[C@H]2O)c2ncnc(N)c12 [SANGIVAMYCIN] | < 0.01 | 0.08 |  |  |  |  |  |  |  | 
N#Cc1c[nH]c2ncnc(N)c12 [TOYOCAMYCIN AGLYCONE] | 10 | 18 | 3.9 | > 100 |  |  |  |  |  | 
N#Cc1cn([C@@H]2O[C@H](CO)[C@@H](O)[C@H]2O)c2ncnc(N)c12 [TOYOCAMYCIN] | < 0.01 | 0.03 |  |  |  |  |  |  |  | 
